The record followed here is ChEMBL document CHEMBL1156389, “Aglacins A-D, first representatives of a new class of aryltetralin cyclic ether lignans from Aglaia cordata” (J Nat Prod, 2001).

Calls of active or inactive are those of the source. No cut-off for these calls is given here.

One assay has as its system HL-60. The experiment in a line: Cytotoxicity against human HL60 cells at 2 mg/mL to 10 ng/mL by MTT assay. In kind it is functional, cell-based. The procedure, abridged: (§1)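 Antiproliferative MTT assay on the human leukemia line HL-60, the human carcinoma line HELA and the KB line. Compounds were tested over 2 mg/mL to 10 ng/mL, in triplicate.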
A general note: Tetrazolium dyes change colour on reduction, which living cells bring about.

The test system of a further assay is HeLa. The experiment in a line: Cytotoxicity against human HeLa cells at 2 mg/mL to 10 ng/mL by MTT assay. In kind it is functional, cell-based. The procedure, abridged:
as §1

Turning to `COc1cc([C@@H]2c3c(cc(OC)c(OC)c3OC)C[C@@H]3COC[C@H]32)cc(OC)c1OC`, the result in the assay on HL-60 and in the assay with HeLa was inactive.
As for `COc1cc([C@H]2c3c(cc(OC)c(OC)c3OC)C(=O)[C@@H]3COC[C@@H]23)cc(OC)c1OC`, the outcome in the assay with HL-60 and in the assay on HeLa was inactive.
As to `COc1cc([C@@H]2c3c(cc(OC)c(OC)c3OC)[C@H](OC(C)=O)[C@@H]3COC[C@@H]23)cc(OC)c1OC`, the outcome in the assay on HL-60 and with HeLa was inactive.
Regarding `COc1ccc([C@@H]2c3c(cc(OC)c(OC)c3OC)C[C@@H]3COC[C@H]32)cc1OC`, the result with HL-60 and with HeLa was inactive.
